Experimental data reported in ChEMBL document CHEMBL4382227, “Optimization and preclinical evaluation of novel histamine H3receptor ligands: Acetyl and propionyl phenoxyalkyl piperazine derivatives” (Bioorg Med Chem, 2018).
The source made the active and inactive calls. The calls are words filed in the database; no cut-off is given here.

How the values were obtained:
[1] = molecular target: Histamine H3 receptor (Homo sapiens, UniProt Q9Y5N1); assay: Displacement of [3H]N-alpha-methylhistamine from full length recombinant human H3R expressed in HEK293 cell membranes after 90 mins by beta scintillation counting method
Histamine H3 receptor, sequence (Q9Y5N1 whole entry): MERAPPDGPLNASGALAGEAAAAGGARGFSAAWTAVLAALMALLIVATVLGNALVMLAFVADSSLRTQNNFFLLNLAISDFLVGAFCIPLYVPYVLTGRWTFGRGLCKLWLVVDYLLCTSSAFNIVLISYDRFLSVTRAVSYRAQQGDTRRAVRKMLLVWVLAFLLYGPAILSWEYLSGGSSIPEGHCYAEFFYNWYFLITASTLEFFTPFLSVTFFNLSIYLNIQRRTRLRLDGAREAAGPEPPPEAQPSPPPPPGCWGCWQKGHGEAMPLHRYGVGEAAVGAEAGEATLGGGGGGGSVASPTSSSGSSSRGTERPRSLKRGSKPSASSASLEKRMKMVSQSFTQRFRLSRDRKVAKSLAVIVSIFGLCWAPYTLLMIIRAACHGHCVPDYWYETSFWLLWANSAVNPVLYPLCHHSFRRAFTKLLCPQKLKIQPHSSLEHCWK
Summary of the method: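 Frozen crude membranes from HEK-293 cells stably expressing full-length human H3R were incubated 90 min at RT with shaking, with [3H]Nα-methylhistamine (2 nM; KD 3.08 nM) and 5–11 concentrations of test compound between 0.01 nM and 10 μM. Nonspecific binding was defined with pitolisant 10 μM. Samples were filtered on PEI-treated GF/B filters and washed with ice-cold water. Ki was derived from IC50 by Cheng-Prusoff; ≥3 experiments, each in at least duplicate.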

[2] = test system: HepG2; assay: Cytotoxicity against human HepG2 cells assessed as decrease in cell viability at 10 uM by MTS assay relative to control; type: cell-based; settings: hepg2, 10 µM
Summary of the method: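 HepG2 human hepatoma cells (ATCC HB-8065) were exposed to the test compound at concentrations that included 10 and 100 μM. Viability was read by the MTS assay at 490 nm absorbance and expressed relative to an untreated negative control. Doxorubicin and CCCP served as reference toxins. Significance was tested by one-way ANOVA with Bonferroni's comparison test.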

[3] = test system: Rattus norvegicus; assay: Anorectic activity in Wistar rat fed with palatable diet assessed as reduction in amount of calories consumed at 3 mg/kg, ip once daily for 14 days; type: functional, organism-based
Summary of the method: (§1)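 Male Wistar rats (initial 160–180 g), housed in pairs, given palatable diet (peanuts, condensed milk, milk chocolate with hazelnuts, Greek cheese) and dosed i.p. once daily in the morning for 14 days in 1% Tween 80; controls were vehicle on palatable or standard diet. Food intake was recorded three times per week and body weight daily before dosing. Results are mean ± SEM, n = 6; two-way ANOVA with Bonferroni.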

[4] = test system: Rattus norvegicus; assay: Protection against development of overweight in Wistar rat fed with preferantial feed assessed as decrease in weight gain at 3 mg/kg, ip once daily for 14 days measured daily during compound dosing; type: functional, organism-based; summary of the method: as §1
[5] = test system: HepG2; assay: Cytotoxicity against human HepG2 cells assessed as decrease in cell viability at 10 to 100 uM by MTS assay relative to control; type: cell-based; settings: hepg2, 100 µM
Summary of the method: (§2)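 HepG2 hepatoma cells; viability read by MTS at 490 nm against untreated negative control. Doxorubicin and CCCP served as reference toxins. One-way ANOVA with Bonferroni.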

[6] = Metabolic stability in human liver microsomes assessed as parent compound remaining after 120 mins by UPLC analysis; type: ADME, Microsome; settings: read-out: Stability
[7] = test system: Rattus norvegicus; assay: Protection against hyperglycemia in Wistar rat fed with palatable feed assessed as decrease in plasma glucose level at 3 mg/kg, ip once daily for 14 days by spectrophotometric method; type: functional, organism-based
Summary of the method: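 On day 15, plasma was taken from the left carotid artery 20 min after i.p. heparin (1000 j/rat) and thiopental (70 mg/kg b.w.), and peritoneal fat was weighed. Glucose was measured by an enzymatic colorimetric test read at 500 nm. Rats had been on palatable diet with daily i.p. dosing in 1% Tween 80 for 14 days.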

[8] = Toxicity in Wistar rat fed with palatable diet assessed as effect on spontaneous activity by measuring induction of hyperlocomotion at 3 mg/kg, ip for 13 days measured on day 1 and 13 at 24 hrs post dose; type: organism-based; settings: in vivo
Summary of the method: (§3)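 Wistar rats on palatable diet, housed in pairs in home cages, received daily i.p. dosing. Spontaneous activity was recorded by an RFID system for 24 h after dosing on days 1 and 13. Results are mean ± SEM, n = 6; multiple t-test.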

[9] = Toxicity in CD-1 mouse assessed as effect on spontaneous activity by measuring decrease in locomotor activity at 3 mg/kg, ip measured at 30 mins post dose for 20 mins; type: organism-based; settings: in vivo
Summary of the method: (§4)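 Male CD-1 mice (20–22 g) were placed in the activity cage immediately after i.p. dosing. Distance travelled was recorded from 30 min post-dose over 20 min. Groups had 6–8 animals.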

[10] = test system: Rattus norvegicus; assay: Protection against development of overweight in Wistar rat fed with palatable feed assessed as weight gain at 3 mg/kg, ip once daily for 14 days measured on day 14 during compound dosing relative to control; type: functional; summary of the method: as §1
[11] = test system: HepG2; assay: Induction of phospholipidosis in human HepG2 cells assessed as increase in number of cellular lysosomes at 50 uM after 72 hrs by LYSO-ID Red and Hoechst 33342 staining based fluorescence microscopic method; type: cell-based; settings: hepg2, 72 h
[12] = test system: Rattus norvegicus; assay: Protection against development of overweight in Wistar rat fed with palatable feed assessed as weight gain at 3 mg/kg, ip once daily for 14 days measured on day 9 during compound dosing relative to control; type: functional; summary of the method: as §1
[13] = test system: Rattus norvegicus; assay: Protection against development of overweight in Wistar rat fed with palatable feed assessed as decrease in peritoneal fat at 3 mg/kg, ip once daily for 14 days measured on day 15; type: functional, organism-based
[14] = Toxicity in Wistar rat fed with palatable diet assessed as effect on spontaneous activity by measuring induction of sedation at 3 mg/kg, ip for 13 days measured on day 1 and 13 at 24 hrs post dose; type: organism-based; settings: in vivo; summary of the method: as §3
[15] = test system: Rattus norvegicus; assay: Protection against development of overweight in Wistar rat fed with palatable feed assessed as decrease in weight gain at 1 mg/kg, ip once daily for 14 days measured daily during compound dosing; type: functional, organism-based; summary of the method: as §1
[16] = Toxicity in CD-1 mouse assessed as effect on spontaneous activity by measuring decrease in locomotor activity at 5 mg/kg, ip measured at 30 mins post dose for 20 mins; type: organism-based; settings: in vivo; summary of the method: as §4
[17] = test system: Rattus norvegicus; assay: Protection against development of overweight in Wistar rat fed with palatable feed assessed as decrease in weight gain at 3 mg/kg, ip once daily for 14 days; type: functional, organism-based; summary of the method: as §1
[18] = test system: HepG2; assay: Cytotoxicity against human HepG2 cells assessed as decrease in cell viability at 1 uM by MTS assay relative to control; type: cell-based; settings: hepg2, 1 µM; summary of the method: as §2

Row | SMILES | Ki [1] | other results
1 | CC(=O)c1ccc(OCCCN2CCN(c3ncccn3)CC2)cc1 | 2.45 µM | –
2 | N#CC(C#N)=NNc1cccc(Cl)c1 [CARBONYL CYANIDE M-CHLOROPHENYLHYDRAZONE] | – | Activity [2]: > 50%
3 | CC(=O)c1ccc(OCCCCN2CCN(c3ccccn3)CC2)cc1 | 3.7 µM | –
4 | CCC(=O)c1ccc(OCCCCN2CCN(c3ncccn3)CC2)cc1 | 3.63 µM | –
5 | CCC(=O)c1ccc(OCCCN2CCN(C(=O)C3CCCO3)CC2)cc1 (centres undefined) | 1.39 µM | –
6 | CCC(=O)c1ccc(OCCCCN2CCN(c3ccccn3)CC2)cc1 | 1.44 µM | –
7 | CC(=O)c1ccc(OCCCCN2CCN(C(=O)C3CCCO3)CC2)cc1 (centres undefined) | > 10 µM | –
8 | CCC(=O)c1ccc(OCCCN2CCN(c3cnccn3)CC2)cc1 | 3.39 µM | –
9 | CC(=O)c1ccc(OCCCN2CCN(C(=O)C3CCCO3)CC2)cc1 (centres undefined) | 4.89 µM | –
10 | CC(=O)c1ccc(OCCCN2CCN(c3cnccn3)CC2)cc1 | 2.32 µM | –
11 | CCC(=O)c1ccc(OCCCN2CCN(c3ncccn3)CC2)cc1 | 1.72 µM | –
12 | CC(=O)c1ccc(OCCCCN2CCN(c3ncccn3)CC2)cc1 | 1.63 µM | –
13 | COc1cccc2c1C(=O)c1c(O)c3c(c(O)c1C2=O)C[C@@](O)(C(=O)CO)C[C@@H]3O[C@H]1C[C@H](N)[C@H](O)[C@H](C)O1 [DOXORUBICIN] | – | Activity [18]: > 50%
14 | CCC(=O)c1ccc(OCCCCN2CCN(C(=O)C3CCCO3)CC2)cc1 (centres undefined) | > 10 µM | –
15 | CCC(=O)c1ccc(OCCCCN2CCN(c3cnccn3)CC2)cc1 | 4.04 µM | –
16 | CC(=O)N1CCN(c2ccc(OCC3COC(Cn4ccnc4)(c4ccc(Cl)cc4Cl)O3)cc2)CC1 (centres undefined) [KETOCONAZOLE] | – | Activity [11]: Toxic

Now from value to compound, other results behind:

Row | Ki [1] | SMILES | other results
17 | 0.315 µM | CC(=O)c1ccc(OCCCN2CCN(c3ccccn3)CC2)cc1 | –
18 | 0.0154 µM | CCC(=O)c1ccc(OCCCCN2CCN(c3ccncc3)CC2)cc1 | –
19 | 1.39 µM | CCC(=O)c1ccc(OCCCCN2CCN(c3cccnc3)CC2)cc1 | –
20 | 0.499 µM | CC(=O)c1ccc(OCCCN2CCN(c3cccnc3)CC2)cc1 | –
21 | 0.0102 µM | CC(=O)c1ccc(OCCCN2CCN(c3ccncc3)CC2)cc1 | Activity [3]: Active; Activity [4]: Active; Activity [5]: 10%; remaining at 2 h [6]: 91.3%; Activity [7]: Active; Activity [8]: Non-Toxic; Activity [9]: Non-Toxic; Activity [10]: 7.89%; Activity [11]: Non-Toxic; Activity [12]: 8.64%; Activity [13]: Active; Activity [14]: Non-Toxic; Activity [15]: inactive; Activity [16]: Toxic
22 | 0.0052 µM | CCC(=O)c1ccc(OCCCN2CCN(c3ccncc3)CC2)cc1 | Activity [17]: inactive; Activity [9]: Non-Toxic; Activity [16]: Toxic
23 | 0.377 µM | CCC(=O)c1ccc(OCCCN2CCN(c3ccccn3)CC2)cc1 | –
24 | 0.115 µM | CC(=O)c1ccc(OCCCCN2CCN(c3ccncc3)CC2)cc1 | –
25 | 0.908 µM | CC(=O)c1ccc(OCCCCN2CCN(c3cccnc3)CC2)cc1 | –
26 | 0.192 µM | CCC(=O)c1ccc(OCCCN2CCN(c3cccnc3)CC2)cc1 | –
27 | 1.23 µM | CC(=O)c1ccc(OCCCCN2CCN(c3cnccn3)CC2)cc1 | –
